# Sampled rows, rich in hits. Any-hit rate of the full collection: about 1.2%.
# G6PDH counter: counter-screen for G6PDH assay hits: L. mesenteroides G6PDH inhibition | inhibition, % at 5 µM | Purified L. mesenteroides G6PDH, diaphorase/resazurin coupled fluorescence, 45 min | 0.12% of 200,000 active; in the data active = inhibition above about 50%
# PfG6PD inh: PfG6PD (Plasmodium falciparum) enzyme inhibition. 0.78% of 350,000 active. inhibition, % at 20 µM. PfGluPho enzyme, NADPH resazurin-diaphorase fluorescence. AID 504690;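 active = inhibition reaching at least a set limit at 20 µM in the primary screen, cut at about 59% in these data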;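 also: 0% = DMSO wells with substrate and 100% = DMSO wells lacking glucose-6-phosphate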
# HKDC1 inh: HKDC1 (human) hexokinase inhibition. AID 493160. inhibition, % at 20 µM. 0.16% of 340,000 active. Q2TB90. recombinant HKDC1, G6PDH/diaphorase resazurin coupled fluorescence;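 active = inhibition above about 35% when tested at 20 µM, limit read from the data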;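 also: plate controls were DMSO wells with enzyme for no effect and DMSO wells lacking enzyme for full effect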
#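 Assay system: recombinant HKDC1 hexokinase; detection: coupled resazurin fluorescence, excitation 525 nm, emission 613 nm; benchmarks: DMSO-plus-enzyme-mix negative control, buffer-substituted positive control; compound dosing: single 20 µM dose; schedule: 90 min at room temperature in dark; also added: glucose plus 1 mM ATP as hexokinase substrates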
# Diaphorase inh: counter-screen for diaphorase-based assays: diaphorase inhibitors and chemical oxidizers. inhibition, % at 20 µM. AID 1217. 0.69% of 190,000 active. diaphorase resazurin-to-resorufin fluorescence, NADH, 16 min; bacterial (C. kluyveri) enzyme, not human;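 active = primary screen inhibition at 20 µM above a set limit, cut at about 50% in these data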;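 also: plate controls were DMSO with full reaction for no effect and wells lacking NADH for full effect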
#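 controls = No-NADH positive control and DMSO neutral control | system = Clostridium kluyveri diaphorase enzyme | timing = reaction incubation of 16 min at room temperature | signal = resorufin fluorescence 544/590 nm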
# Numbers without * were called inactive; nt = not tested or not shown.
SMILES,G6PDH counter,PfG6PD inh,HKDC1 inh,Diaphorase inh
NC(=O)c1c(NC(=O)CSc2nnc(-c3ccco3)n2-c2ccccc2)sc2c1CCC2,9,7,3,53*
CCOC(=O)Cc1csc(NC(=O)NC2(C(F)(F)F)Oc3ccc(Cl)cc3O2)n1 (centres undefined),33,26,-7,42
O=C(N/N=C/c1cc(Br)cc(Br)c1O)c1ccncc1,-10,-30,-34,52*
CCS(=O)(=O)CCSc1nc2ccccc2s1,-4,11,9,12
Cc1ccc(NC(=O)c2cnn(-c3ccccc3)c2C)cc1,nt,30,1,nt
COc1ccc(NC(=O)N2CCCC2C(=O)Nc2ccc(C)cc2C)cc1 (centres undefined),nt,2,1,nt
NC(=O)c1nsc(C(=O)N(c2ccc3c(c2)OCCO3)C(C(=O)NCC2CCCO2)c2ccc(F)cc2)c1N (centres undefined),nt,9,0,nt
Cc1cccc(OCC(=O)N/N=C/c2ccc(N(C)C)cc2)c1,10,0,1,55*
Cc1cccc(-n2c(O)c(C=Nc3ccccc3-c3n[nH]c(=S)[nH]c3=O)c3ccccc3c2=O)n1,nt,2,27,nt
COC(=O)c1ccc(N2NC(=O)/C(=C/c3ccc(-c4ccc(Cl)c(C(=O)O)c4)o3)C2=O)cc1,0,-7,12,74*
c1cc(SSc2ccncc2)ccn1,nt,65*,-5,nt
COc1ccc(NC(=O)CSc2nc3c(c(-c4cccs4)c2C#N)CN(C)CC3)cc1OC,14,43,-1,57*
Oc1c(C(c2ccccc2Cl)N2CCCC2)ccc2cccnc12 (centres undefined),8,-4,-31,55*
COCCn1c(C)cc(C(=O)CSc2nc(C)c(C)c(C)n2)c1C,0,32,-4,-2
COc1cc(OC)c(OC)cc1CN1CCN(S(=O)(=O)c2ccc(NC(C)=O)cc2)CC1,32,-9,23,52*
CCOC(=O)c1c(NC(=O)c2ccco2)n(C2CCCCC2)c2nc3ccccc3nc12,38,30,15,69*
CO[C@H]1C=CO[C@@]2(C)Oc3c(C)c(O)c4c(O)c(c(C=NN5CCN(C6CCCC6)CC5)c(O)c4c3C2=O)NC(=O)C(C)=CC=C[C@H](C)[C@H](O)[C@@H](C)[C@@H](O)[C@@H](C)[C@H](OC(C)=O)[C@@H]1C,14,nt,nt,84*
COCCOc1cc(NCc2ccccc2)c2ncn(C(C)C)c2c1,nt,45,9,nt
O=C(NCCOc1ccccc1)C(=O)NCC1CCCO1 (centres undefined),17,3,5,14
CCC1CCCCN1C(=O)c1cc(COc2ccc(-n3cncn3)cc2)on1 (centres undefined),nt,13,-6,nt
Oc1ccc(N2CCN(c3ncnc4sc5c(c34)CCC5)CC2)cc1,7,62*,6,37
Cc1ccc(CNC(=O)c2ccc3c(=O)n(CC4CCCO4)c(=S)[nH]c3c2)cc1 (centres undefined),-23,2,-5,7
COC(=O)c1sc(NC(=S)NC(=O)c2cccc(Br)c2)nc1C,nt,-25,-4,nt
COC(=O)[C@]1(Cc2ccccc2)N[C@H](CN(C)C(=O)Nc2ccc(C(F)(F)F)cc2)[C@@H]2C(=O)N(C)C(=O)[C@@H]21,nt,0,-3,nt
COc1cc2c(cc1OC)C(=O)C(c1ccc3c(c1)OCO3)CC2 (centres undefined),nt,-4,nt,nt
SMILES,G6PDH counter,PfG6PD inh,HKDC1 inh,Diaphorase inh
C/C(=N\NC(=O)c1c(C)nc2ccccn12)c1ccccc1F,nt,-13,0,nt
Cc1cccc2cc(C(c3nnnn3CC3CCCO3)N3CCCC4(CCCCC4)C3)c(=O)[nH]c12 (centres undefined),6,nt,nt,31
O=C(CSCC(=O)NN=Cc1ccccc1)NN=Cc1ccccc1,nt,39,1,nt
COc1ccc2c(c1)CC/C(=C/c1ccncc1)C2=O,11,-3,12,12
CC1CCC2(CC1)NC(=O)N(CC(=O)NCCc1ccc(F)cc1)C2=O (centres undefined),nt,4,-5,nt
COCC(=O)Nc1ccc2c(c1)[C@@H]1C[C@H](CC(=O)OC)O[C@H](CO)[C@@H]1O2,nt,-2,nt,nt
COc1cc(CCC(=O)Nc2ccc(C)c(S(=O)(=O)N3CCCCCC3)c2)cc(OC)c1OC,nt,-2,-5,nt
CC(=O)c1cc2c(O)c(O)ccc2o1,54*,22,19,74*
COc1ccc2c(c1)-c1nc(/N=C/c3ccc(O)cc3)sc1CC2,26,21,17,56*
COc1ccc2cc(C(c3nnnn3C3CCCC3)N3CCc4ccccc4C3)c(=O)[nH]c2c1 (centres undefined),17,15,2,56*
Oc1cc2c(cc1O)[C@@H](c1ccccc1)CNCC2,24,69*,-5,38
O=C(/C=C1\NC2(CCCC2)Cc2ccccc21)C(=O)N/N=C/c1ccc(O)c(O)c1,0,14,-2,74*
O=C(CSc1nc2ccccc2n1CCc1ccccc1)c1ccc(O)c(O)c1,14,22,19,63*
Cc1ccc2c(C)c(C)c(=O)n(C)c2c1,nt,27,-2,nt
CCN(C[C@H]1N[C@@](C)(C(=O)OC)[C@H]2C(=O)N(Cc3ccccc3)C(=O)[C@@H]12)C(=O)c1ccc(C)cc1,nt,-1,-4,nt
CCOc1c(O)ccc(/C=C2\SC(=S)NC2=O)c1[N+](=O)[O-],16,30,-14,54*
c1cc2cn[nH]c2cc1NC1CCCCCC1,33,34,17,72*
CCOc1ccc(Br)cc1S(=O)(=O)NCC(c1ccc(OC)cc1)N1CCOCC1 (centres undefined),nt,1,1,nt
COc1ccc(-n2nnc3c(SC(C(C)=O)C(=O)N(C)C)ncnc32)cc1 (centres undefined),nt,64*,-3,nt
COC(=O)c1c(NC(=O)c2cccc([N+](=O)[O-])c2)sc(C(N)=O)c1C,5,9,-11,72*
COc1ccc(CC(=O)N/N=C\c2cc(Br)c(O)c(Br)c2)cc1,nt,-17,11,nt
O=C(O)CCNc1cc2ccccc2cc1C(=O)O,40,52,12,65*

# Screens (PubChem)
